Assay results published in the EternaBench riboswitch data.

System: MS2 coat protein
Assay: apparent Kd, MS2 coat protein; higher = weaker binding; RNA-MaP array; FMN 200 µM where present
Procedure, shortened: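 Designs were transcribed by stalled E. coli RNA polymerase on Illumina sequencing-chip clusters. They were titrated with SNAP-549-labelled MS2 coat protein from 0.7 or 1.5 nM, doubling to 3 µM, without and then with constant ligand. Buffer: 100 mM Tris-HCl pH 7.5, 80 mM KCl, 4 mM MgCl2, BSA, DTT, yeast tRNA, Tween-20. Green signal was normalised to red-channel RNA signal and control-cluster median Fmax. Apparent Kd is the median of filtered per-cluster binding-curve fits.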

[1] = designed as: OFF switch for flavin mononucleotide, no ligand
[2] = ligand present: flavin mononucleotide, designed as: OFF switch for flavin mononucleotide
[3] = designed as: ON switch for flavin mononucleotide, no ligand
[4] = ligand present: flavin mononucleotide, designed as: ON switch for flavin mononucleotide

Sequence	apparent Kd [1] [nM]	apparent Kd [2] [nM]	apparent Kd [3] [nM]	apparent Kd [4] [nM]
AAGUCGACGGUGAGGAUAUCGGUUGAACGACAGAUCGAGAAGGCACAUGAGGAUCACCCAUGUGGGUAACGUCG	19.3	31.8		
GAGCUAUGAGGAUAUGCAUAUAUACGGAUUCGUGUAGUACUACAUGAGGAUCACCCAUGUAGAAGGCGUGGCAG	13.1	15.1		
CGUAAGAUGCAGAAGGUGUUAGCUAGAGCUACGACAUGAGGAUCACCCAUGUACUAGAAACAGUACAAGGAUAUGCAUCUUACG			17.3	6.56
CCAGAGAUAUGAGGAUAUCGAGUGGAAUACACUCGAGAAGGCAUGUGAAUACAUGAGGAUCACCCAUGUGAUCAAUACUCUGGA			171	32.6
CAUCCACAUGAGGAUCACCCAUGUCAGGAUAUCUAUCAUAGCAUCGAAAGAUGCGGGUAGAGAAGGGACAAACC	12.9	20.2		
CUUUGACAUGAGGAUCACCCAUGUGAGGAUAUGAUGCGAUCGUCGAAAGACGAUAGCAUCAGAAGGCACAUAUG	85.7	238		
UUAUAAAGAGUGAGGAUAUGCUGGUCCUUGGAUCAGCAGAAGGCACAUGAGGAUCACCCAUGUAAAAUAAUAUU	28.4	41.2		
UGGUCAUGAUCAGGAUAUUAACAUGGGCUACAUUAAGAAGGGAUAGUGAGAUACGAACUGAAACAUGAGGAUCACCCAUGUGUU			170	107
GCUGACGAUGUAGGAUAUCAGUAUAAUAAAUACUGAGAAGGACAUGAGGAUCACCCAUGUAAAACUCCGUCAGCGAGGAAACUC	16.6	19.4		
GAUACACAUGAGGAUCACCCAUGUUAGGAUAUUAGCGGGAAAGCUGUCAAAACGCCGAUGAGAAGGAACAGGAG	40.6	31.4		
ACAAAUGGAGGAUAUACAUGAGGAUCACCCAUGUUUAUCCUACAUAUGUGAUAAUAAUGUAGAAGGCCAUUUGA	12.5	16.2		
UAAGUGUGAGGAUAUGGUAAAGAUAAGAUGAUGAAAGAACUCCAGAAGGCACAUGAGGAUCACCCAUGUAGAUG	39.4	141		
AUAAUUUUAUAUAUCUAUUUAAUCAGAAGGCAUAACAUGAGGAUCACCCAUGUAAAUUAAUGUUAUGAGGAUAUGAUAUGGUUA	11.3	78		
UGAUAGGACAGAGGAUAUACCGAUAGGAUCUACUAUCGAAGAAUCCUCACAUGAGGAUCACCCAUGUAGAAGGCUGUCCUAUCU	41.6	678		
UCUUUAUUUGUGAGGAUAUCGAUAAAAUGGAUUGUCGAGAAGGCACAUGAGGAUCACCCAUGUAUUGAACAGCA	59.2	212		
GGAGGACAUGAGGAUCACCCAUGUGGAUGGGCGCUAGGAUAUGCGAGAGGAUGGAGAGAAGCAGAAGGAGUGGGUU			150	107
AAGUCGAGCGUGAGGAUAUCGUUUGAACGACAGAGCGAGAAGGCACAUGAGGAUCACCCAUGUGAUUAAGCUCG	15.6	19.9		
UGUUUUCAUGUAGGAUAUGCUUGUCGUAGAUACGCAGAAGGACAUGAGGAUCACCCAUGUUAAUGCGACAGAGUAUAGAUUCUU	15.3	20.6		
CCCUCGGGAGGAUAUGGGUGUUUUUACAUGAGGAUCACCCAUGUGGAGUAACAUGUGGGUCCAGAAGGCCCAAGGG	1400	663		
ACAUGAUAUGUAGGAUAUCACAUUAAUUGAUUAAUAUUUGAAUAUAGGAUUUGAGAAGGACAUUUACAUGAGGAUCACCCAUGU	20.1	14.4		
CAAAGGACAGGAUAUGCGAGGGAGCCCGUGCAGGUCGCCCAACAUGAGGAUCACCCAUGUAGAAGGGUCAAAAC	32.8	25.8		
AAUCGGGAGCAGAAGGCAUGUCAUAAGACAUGAGGAUCACCCAUGUAGUUAAGAUGAAAAUCGCAUGAGGAUAUGCUCCCGUAA			115	18.5
AAUAAACACACAGGAUAUAGCAUCGACGUUGCGAACUUAGCGACGUCGAUGCUAGAAGGGUGAAAACAUGAGGAUCACCCAUGU			73.3	19.2
CUUUCGUGAGGAUAUGAAACUUCGAUCGUGAGAUCGAGGCUACAGAAGGCACAUGAGGAUCACCCAUGUUCCUC	34.6	420		

Sequence	apparent Kd [1] [nM]	apparent Kd [2] [nM]	apparent Kd [3] [nM]	apparent Kd [4] [nM]
CAGGCGGAGUCAGGAUAUGCACGGUGGACCUAUGACAUGAGGAUCACCCAUGUUACUACGCCUCAGCAGAAGGGACAACCUCCU			88.8	7.87
AUAUAGGCCCAGAAGGUGCCAGCGAGAGCUGCACAUGAGGAUCACCCAUGUUGUCGGUGACGACGCAAGGAUAUGGGCCUAUAU			24.8	7.13
CAGUACUGAGGAUAUACAUGAGGAUCACCCAUGUGUUCCAGCUAGGAAACUAGCAAAGGUAGAAGGCAGUACUG	23.8	521		
UGUCAGAUGGUAGGAUAUUCAUAUCGAGUGACCCUUUCAUAACAUGAGGAUCACCCAUGUCGGUGGGAGAAGGGCCGUAUGGUG	29.8	30.3		
GGUACUCAAAGAGUACCACUACGAACAUGAGGAUCACCCAUGUAGGAUAUGCUACUCAAAGAGUAGCAGAAGGACAUGUGCCUA	17.9	123		
CGUAUUAAACAAGGAUAUCAUUUGUGUACAAGUUUUACAUGAGGAUCACCCAUGUUAAAUGGUUUUGAGAAGGUGUUUAGAUCG			35.3	25.9
AACCAGUUGGUAGGAUAUGGUGCAGUGCUCGUACCAGAAGGACCAACAUGAGGAUCACCCAUGUUGGAAAGUCAACAUUAAUGA	6.23	16.4		
UGGUCAUGAUCAGGAUAUUAACAUGGGCUACAUUAAGAAGGGAUAGUGAGAUGCGAACGGAACGACAUGAGGAUCACCCAUGUA			44.6	35
UUAAUUAAUUAAUUCGUCAAUUACAUGAGGAUCACCCAUGUAUAGGAUAUGCAGUGGAAUACACUGCAGAAGGAUACAUAGACG	22.6	41.5		
GGUGCGUCUGUGAGGAUAUGCUGGUCCUUGGAUCAGCAGAAGGCACAUGAGGAUCACCCAUGUGGUGUCGUACC	233	129		
CUGAGGUCAGGAUAUGCAUGGCGGGACUUGCGUCGUGGCGUGCAGAAGGGACAUGAGGAUCACCCAUGUGGAGA	88.5	203		
CCAGCGUAUGUAAGGAUAUGCUGGUCCUUGGAUCAGCAGAAGGUACAUGAGGAUCACCCAUGUGUAAUCGUUGG	20.6	56.1		
CAGUAGAUCCGAGGAUAUACAAUCCGGAAACGGUACAUGAGGAUCACCCAUGUAGAAGGCGGAUCUACAGGUACUAAAGUACCG	6.37	9.59		
AAGCAACAUGAGGAUCACCCAUGUAGCAGGGUCAGAGGAUAUUUGAGCUUGGCGAGGGUUAAAGAAGGUUGAUAUC			38.8	43.6
CUUAAACAUGAGGAUCACCCAUGUCAGGAUAUGAUACUAUGUACUUCGGUACAUAGUAUCAGAAGGGAUAUGAA	49	64.8		
UAGGGUGUACGAGGAUAUGGGCAUUGGUGGAUCUCAGAAGGCGUAUACGCGCGCAGACAUGAGGAUCACCCAUGUACCCGGCUU			62.8	23.6
AUAAUGGUAGGAUAUACAUGGAUAUACAUUCAUGUGGACCUACAUGAGGAUCACCCAUGUAGAAGGACCAUGAA	33.9	28.6		
ACCAUUUACUAAUCUUCUAUACAUGAGGAUCACCCAUGUUUUGAGGAUAUCAGCGUGAAACACGCUGAGAAGGCAAAACAUUCG	72	393		
GGACCACAUCAGGAUAUGACUAGCCUCGGCUAGUCAGAAGGGAUGACAUGAGGAUCACCCAUGUGAUCAGGUCC	67.9	110		
UGCUGGUGACAGCAUCCAUCAAAACAUGAGGAUCACCCAUGUAGAAGGCUGUACGGUUACCGUACAGAGGAUAUACAAUGAUGC	15.4	29.4		
CAUCUCCCUUUUACAUGAGGAUCACCCAUGUUUUCAUAUUGAGAGGAUAUCGUAUUUGGAAACAUCGAGAAGGCUCAUUUGUAU			536	175
CAGGAUAGAGGAUAUACAUAGAUACAGAUUCGUGUAAUCCUACAUGAGGAUCACCCAUGUAGAAGGCUAUCCUG	14.8	28.5		
GUAGCUAUCGGAGGAUAUUCAUACCGGAAACGGACAUGAGGAUCACCCAUGUGUCGAAAGCCUUGGGAGAAGGUCGAUAGCUAC			260	87.4
CGGAUGUCAGGAUAUACGAACAUGUCGCCAGAUGUCAUGGUACAUGAGGAUCACCCAUGUAGAAGGGAGGUGGU	160	331		
